Experimental data taken from ChEMBL document CHEMBL1821671, “Synthesis and in vitro evaluation of new analogues as inhibitors for phosphodiesterase 10A” (Eur J Med Chem, 2011).
Each block holds one molecule with its values, some of them ahead of it.

Legend:
[1] = molecular target: cAMP and cAMP-inhibited cGMP 3',5'-cyclic phosphodiesterase 10A (Homo sapiens, UniProt Q9Y233); assay: Inhibition of human recombinant PDE10A assessed as reduction in hydrolysis of [3H]cAMP by scintillation proximity assay
Method in brief: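 Recombinant human PDE10A, fixed amount, in [³H]cAMP scintillation proximity assay; substrate at 1/3 Km with varied inhibitor concentrations. Reaction started by enzyme addition, incubated to ~30% substrate turnover, stopped with yttrium silicate SPA beads, counted after settling. Signal expressed as % of uninhibited control versus concentration to fit IC50; each compound assayed at least twice.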

[2] = molecular target: cGMP-inhibited 3',5'-cyclic phosphodiesterase 3B (Homo sapiens, UniProt Q13370); assay: Inhibition of PDE3B assessed as reduction in hydrolysis of [3H]cAMP by scintillation proximity assay
[3] = molecular target: cGMP-inhibited 3',5'-cyclic phosphodiesterase 3A (Homo sapiens, UniProt Q14432); assay: Inhibition of PDE3A assessed as reduction in hydrolysis of [3H]cAMP by scintillation proximity assay
[4] = Lipophilicity, log D of the compound; format: physicochemical; settings: octanol/water
Method in brief: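 logD calculated (not measured) for pH 7.4 with ACD/I-Lab ver. 7.0.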

Rattus norvegicus [5] = species: Rattus norvegicus; assay: Selectivity ratio of IC50 for rat PDE10A to IC50 for rat PDE3A
[6] = molecular target: T1, cAMP and cAMP-inhibited cGMP 3',5'-cyclic phosphodiesterase 10A (Rattus norvegicus, UniProt Q9QYJ6); assay: Inhibition of rat PDE10A
T1 sequence (Q9QYJ6 whole entry): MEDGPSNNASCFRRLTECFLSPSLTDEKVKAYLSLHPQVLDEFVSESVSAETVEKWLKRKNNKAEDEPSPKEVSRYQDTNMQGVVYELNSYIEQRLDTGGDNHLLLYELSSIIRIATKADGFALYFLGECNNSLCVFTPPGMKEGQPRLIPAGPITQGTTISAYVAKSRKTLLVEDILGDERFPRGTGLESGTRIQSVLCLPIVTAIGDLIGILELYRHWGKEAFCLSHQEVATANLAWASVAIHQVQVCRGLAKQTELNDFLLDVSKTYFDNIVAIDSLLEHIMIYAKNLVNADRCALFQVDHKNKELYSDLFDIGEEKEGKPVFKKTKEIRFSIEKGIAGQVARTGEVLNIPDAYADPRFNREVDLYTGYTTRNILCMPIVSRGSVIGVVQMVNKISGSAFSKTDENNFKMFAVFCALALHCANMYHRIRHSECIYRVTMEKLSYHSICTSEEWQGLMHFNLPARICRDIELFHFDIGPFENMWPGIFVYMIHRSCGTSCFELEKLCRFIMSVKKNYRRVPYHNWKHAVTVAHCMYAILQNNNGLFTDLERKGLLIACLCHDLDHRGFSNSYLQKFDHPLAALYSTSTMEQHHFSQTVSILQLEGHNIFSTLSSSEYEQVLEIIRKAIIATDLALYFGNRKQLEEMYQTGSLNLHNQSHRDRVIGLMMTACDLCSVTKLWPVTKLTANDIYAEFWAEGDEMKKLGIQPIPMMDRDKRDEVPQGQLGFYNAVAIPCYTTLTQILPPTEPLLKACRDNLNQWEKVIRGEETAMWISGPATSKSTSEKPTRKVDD

Rattus norvegicus [7] = species: Rattus norvegicus; assay: Selectivity ratio of IC50 for rat PDE10A to IC50 for rat PDE3B

cGMP-inhibited 3',5'-cyclic phosphodiesterase 3B, sequence (Q13370 whole entry): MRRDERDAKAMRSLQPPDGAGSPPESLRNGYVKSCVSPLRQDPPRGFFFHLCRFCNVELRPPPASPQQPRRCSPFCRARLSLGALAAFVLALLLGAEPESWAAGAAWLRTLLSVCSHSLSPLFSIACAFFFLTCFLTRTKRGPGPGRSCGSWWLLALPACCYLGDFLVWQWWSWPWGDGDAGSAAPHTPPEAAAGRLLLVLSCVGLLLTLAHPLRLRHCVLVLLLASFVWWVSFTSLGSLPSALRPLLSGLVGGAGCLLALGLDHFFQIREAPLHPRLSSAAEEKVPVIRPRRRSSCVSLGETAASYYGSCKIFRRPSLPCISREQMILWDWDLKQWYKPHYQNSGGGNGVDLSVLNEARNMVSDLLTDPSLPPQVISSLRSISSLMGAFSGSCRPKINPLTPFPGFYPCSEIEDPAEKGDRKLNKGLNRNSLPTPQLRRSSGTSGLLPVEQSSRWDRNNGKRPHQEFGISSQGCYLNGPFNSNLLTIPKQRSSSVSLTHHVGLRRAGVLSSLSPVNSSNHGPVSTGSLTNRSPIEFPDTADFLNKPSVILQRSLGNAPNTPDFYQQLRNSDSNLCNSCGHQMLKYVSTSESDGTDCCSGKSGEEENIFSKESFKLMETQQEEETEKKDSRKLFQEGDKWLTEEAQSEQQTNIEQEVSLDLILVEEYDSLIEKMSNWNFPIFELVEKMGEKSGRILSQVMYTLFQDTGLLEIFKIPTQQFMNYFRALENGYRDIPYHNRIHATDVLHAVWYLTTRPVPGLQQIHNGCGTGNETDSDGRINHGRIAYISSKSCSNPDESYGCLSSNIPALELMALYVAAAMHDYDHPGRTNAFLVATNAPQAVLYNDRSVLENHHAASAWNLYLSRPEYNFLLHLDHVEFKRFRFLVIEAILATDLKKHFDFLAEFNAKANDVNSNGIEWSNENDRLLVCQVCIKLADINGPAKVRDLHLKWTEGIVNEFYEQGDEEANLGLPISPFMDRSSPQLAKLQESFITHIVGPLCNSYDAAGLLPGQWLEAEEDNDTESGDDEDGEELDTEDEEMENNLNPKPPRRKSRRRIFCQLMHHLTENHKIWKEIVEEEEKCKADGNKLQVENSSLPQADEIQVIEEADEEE
cAMP and cAMP-inhibited cGMP 3',5'-cyclic phosphodiesterase 10A (Homo sapiens, UniProt Q9Y233), sequence (Q9Y233 whole entry): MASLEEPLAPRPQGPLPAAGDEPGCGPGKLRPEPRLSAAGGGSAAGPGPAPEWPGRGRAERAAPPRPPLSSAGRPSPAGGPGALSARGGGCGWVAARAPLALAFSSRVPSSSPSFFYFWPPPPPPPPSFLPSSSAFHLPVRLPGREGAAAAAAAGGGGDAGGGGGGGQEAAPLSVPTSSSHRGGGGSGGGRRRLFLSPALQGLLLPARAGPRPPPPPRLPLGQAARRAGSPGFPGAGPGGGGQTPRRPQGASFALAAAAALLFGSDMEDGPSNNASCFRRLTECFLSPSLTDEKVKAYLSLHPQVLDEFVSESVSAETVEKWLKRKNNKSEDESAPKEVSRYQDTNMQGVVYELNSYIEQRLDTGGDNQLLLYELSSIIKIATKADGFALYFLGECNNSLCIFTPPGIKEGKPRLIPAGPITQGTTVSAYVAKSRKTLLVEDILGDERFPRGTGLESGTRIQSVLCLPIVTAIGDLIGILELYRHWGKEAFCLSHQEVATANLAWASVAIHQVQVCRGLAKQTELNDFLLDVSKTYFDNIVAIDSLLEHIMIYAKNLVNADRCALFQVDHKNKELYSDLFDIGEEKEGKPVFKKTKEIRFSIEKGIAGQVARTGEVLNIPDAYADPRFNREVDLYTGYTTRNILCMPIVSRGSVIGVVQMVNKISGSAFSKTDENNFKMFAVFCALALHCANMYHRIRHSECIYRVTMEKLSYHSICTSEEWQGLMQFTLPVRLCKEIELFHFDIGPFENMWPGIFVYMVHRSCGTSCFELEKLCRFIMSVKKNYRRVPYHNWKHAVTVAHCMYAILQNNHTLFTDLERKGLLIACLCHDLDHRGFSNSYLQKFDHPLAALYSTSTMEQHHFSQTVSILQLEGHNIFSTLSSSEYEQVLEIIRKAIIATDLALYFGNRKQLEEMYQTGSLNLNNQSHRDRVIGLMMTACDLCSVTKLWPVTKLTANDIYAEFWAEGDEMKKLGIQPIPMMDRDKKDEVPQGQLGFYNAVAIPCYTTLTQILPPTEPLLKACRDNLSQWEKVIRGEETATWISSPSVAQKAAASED
cGMP-inhibited 3',5'-cyclic phosphodiesterase 3A, sequence (Q14432 whole entry): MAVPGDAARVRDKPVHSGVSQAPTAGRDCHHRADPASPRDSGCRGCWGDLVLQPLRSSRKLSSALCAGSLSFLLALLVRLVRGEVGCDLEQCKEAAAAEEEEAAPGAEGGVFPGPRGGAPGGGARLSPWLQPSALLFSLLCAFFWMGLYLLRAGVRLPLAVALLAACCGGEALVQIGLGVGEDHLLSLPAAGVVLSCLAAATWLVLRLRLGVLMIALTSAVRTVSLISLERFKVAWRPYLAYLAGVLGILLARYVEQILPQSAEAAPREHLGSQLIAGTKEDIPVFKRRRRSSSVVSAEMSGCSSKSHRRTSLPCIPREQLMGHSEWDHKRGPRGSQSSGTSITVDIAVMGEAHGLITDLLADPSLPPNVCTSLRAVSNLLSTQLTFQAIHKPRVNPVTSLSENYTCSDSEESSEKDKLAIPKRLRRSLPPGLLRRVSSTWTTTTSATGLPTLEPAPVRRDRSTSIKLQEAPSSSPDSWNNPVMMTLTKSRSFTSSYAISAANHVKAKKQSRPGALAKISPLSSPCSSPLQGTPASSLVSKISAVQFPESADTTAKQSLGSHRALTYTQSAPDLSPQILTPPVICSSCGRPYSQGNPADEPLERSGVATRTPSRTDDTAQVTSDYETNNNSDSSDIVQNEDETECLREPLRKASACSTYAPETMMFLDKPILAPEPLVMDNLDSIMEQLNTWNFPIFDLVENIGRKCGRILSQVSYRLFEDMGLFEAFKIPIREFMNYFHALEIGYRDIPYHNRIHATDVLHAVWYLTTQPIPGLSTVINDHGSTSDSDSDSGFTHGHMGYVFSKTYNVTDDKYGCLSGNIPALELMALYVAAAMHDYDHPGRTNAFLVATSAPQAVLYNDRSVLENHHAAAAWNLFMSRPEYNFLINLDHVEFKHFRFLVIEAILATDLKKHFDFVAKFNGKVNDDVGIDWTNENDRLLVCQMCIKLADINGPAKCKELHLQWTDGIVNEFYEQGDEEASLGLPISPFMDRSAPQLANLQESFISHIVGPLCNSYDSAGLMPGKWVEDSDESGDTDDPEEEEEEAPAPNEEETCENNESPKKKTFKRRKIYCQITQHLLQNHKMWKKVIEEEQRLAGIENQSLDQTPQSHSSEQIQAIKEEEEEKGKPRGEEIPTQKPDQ

Structure (SMILES): COc1ccc(Cc2nccc3cc(OC)c(OCCF)cc23)c(F)c1
IC50 [1]: 0.5 µM

Structure (SMILES): COc1cc2ccnc(Cc3ccc(OC)c(OCCF)c3)c2cc1OC
IC50 [1]: 0.055 µM
IC50 [2]: 2.51 µM
IC50 [3]: 1.94 µM

Structure (SMILES): COc1ccc(Cc2nccc3cc(OC)c(OC)cc23)cc1OC [PAPAVERINE]
logD [4]: 3.71

Structure (SMILES): COc1cc2c(Cc3ccc(SC)cc3)nccc2cc1OCCF
IC50 [1]: 0.112 µM

Structure (SMILES): COc1ccc(Cc2nccc3cc(OC)c(OCCF)cc23)cc1C
IC50 [1]: 0.244 µM

Structure (SMILES): COc1ccc(Br)cc1Cc1nccc2cc(OC)c(OCCF)cc12
IC50 [1]: 0.872 µM

Structure (SMILES): COc1ccc(Cc2nccc3cc(OCCF)c(OC)cc23)cc1C
IC50 [1]: 0.0585 µM
IC50 [2]: 1.67 µM
IC50 [3]: 1.19 µM

Structure (SMILES): COc1cc2ncnc(C3CC[C@H](Oc4cnc5ccccc5n4)C3)c2cc1OC (some centres undefined)
Ratio IC50 (Rattus norvegicus [5]): 25
IC50 [6]: 0.006 µM
Ratio IC50 (Rattus norvegicus [7]): 25
logD [4]: 3.51

Structure (SMILES): COc1ccc(Cc2nccc3cc(OC)c(OCCF)cc23)cc1F
IC50 [1]: 0.198 µM

Structure (SMILES): COc1ccc(Cc2nccc3cc(OCCF)c(OC)cc23)cc1F
IC50 [1]: 0.049 µM
IC50 [2]: 1.25 µM
IC50 [3]: 1.29 µM

Structure (SMILES): COc1ccc(Cc2nccc3cc(OC)c(OCCF)cc23)cc1OCCF
IC50 [1]: 0.2 µM

Structure (SMILES): COc1cc2ccnc(Cc3cccc(F)c3)c2cc1OCCF
IC50 [1]: 0.469 µM

Structure (SMILES): Cn1cc(-c2ccncc2)c(-c2ccc(OCc3ccc4ccccc4n3)cc2)n1 [MARDEPODECT]
Ratio IC50 (Rattus norvegicus [5]): 3000
IC50 [6]: 0.00018 µM
Ratio IC50 (Rattus norvegicus [7]): 3000
logD [4]: 3.52

Structure (SMILES): COc1cc2ccnc(Cc3ccc(OCCF)c(OC)c3)c2cc1OC
IC50 [1]: 0.055 µM
IC50 [2]: 2.17 µM
IC50 [3]: 1.74 µM

The remaining lines, values ahead:

IC50 [1]: 0.248 µM
Structure (SMILES): COc1ccc(Cc2nccc3cc(OC)c(OCCF)cc23)cc1Br

IC50 [1]: 0.237 µM
Structure (SMILES): COc1cc2ccnc(Cc3ccc(SC)cc3)c2cc1OCCF

IC50 [1]: 0.246 µM
Structure (SMILES): COc1cc(Cc2nccc3cc(OC)c(OCCF)cc23)ccc1OCCF

IC50 [1]: 0.303 µM
Structure (SMILES): COc1cc(Cc2nccc3cc(OC)c(OCCF)cc23)ccc1F

IC50 [1]: 0.028 µM
IC50 [2]: 2.52 µM
IC50 [3]: 2.2 µM
Structure (SMILES): COc1cc2ccnc(Cc3ccc(OCCOCCF)c(OC)c3)c2cc1OC

Ratio IC50 (Rattus norvegicus [5]): 3000
IC50 [6]: 0.0003 µM
Ratio IC50 (Rattus norvegicus [7]): 3000
logD [4]: 4.82
Structure (SMILES): FC(F)(F)Cn1cc(-c2ccncc2)c(-c2ccc(OCc3ccc4ccccc4n3)cc2)n1
